MEKK2mut PB1 HTS: MEK5 binding signal on mutant MEKK2 PB1, primary screen, biochemical, multiplex bead flow cytometry, Alexa488-MEK5; actives 0.35% (n = 290,000); Alexa488-MEK5 binding to MEKK2 mutant; percent response, % at 10 µM; in the data active means percent response above about 24%, passing the limit was not always enough
Apaf-1 inh: inhibitors of human Apaf-1 apoptosome, primary screen, biochemical, DEVD-Rh110 fluorescence, uHTS; Apoptotic protease-activating factor 1 (Homo sapiens), O14727; reconstituted apoptosome caspase-3 activity; inhibition, % at 20 µM; actives 0.71% (n = 330,000); active means inhibition of at least 40% at 20 µM
Target sequence (O14727 whole entry, looked up): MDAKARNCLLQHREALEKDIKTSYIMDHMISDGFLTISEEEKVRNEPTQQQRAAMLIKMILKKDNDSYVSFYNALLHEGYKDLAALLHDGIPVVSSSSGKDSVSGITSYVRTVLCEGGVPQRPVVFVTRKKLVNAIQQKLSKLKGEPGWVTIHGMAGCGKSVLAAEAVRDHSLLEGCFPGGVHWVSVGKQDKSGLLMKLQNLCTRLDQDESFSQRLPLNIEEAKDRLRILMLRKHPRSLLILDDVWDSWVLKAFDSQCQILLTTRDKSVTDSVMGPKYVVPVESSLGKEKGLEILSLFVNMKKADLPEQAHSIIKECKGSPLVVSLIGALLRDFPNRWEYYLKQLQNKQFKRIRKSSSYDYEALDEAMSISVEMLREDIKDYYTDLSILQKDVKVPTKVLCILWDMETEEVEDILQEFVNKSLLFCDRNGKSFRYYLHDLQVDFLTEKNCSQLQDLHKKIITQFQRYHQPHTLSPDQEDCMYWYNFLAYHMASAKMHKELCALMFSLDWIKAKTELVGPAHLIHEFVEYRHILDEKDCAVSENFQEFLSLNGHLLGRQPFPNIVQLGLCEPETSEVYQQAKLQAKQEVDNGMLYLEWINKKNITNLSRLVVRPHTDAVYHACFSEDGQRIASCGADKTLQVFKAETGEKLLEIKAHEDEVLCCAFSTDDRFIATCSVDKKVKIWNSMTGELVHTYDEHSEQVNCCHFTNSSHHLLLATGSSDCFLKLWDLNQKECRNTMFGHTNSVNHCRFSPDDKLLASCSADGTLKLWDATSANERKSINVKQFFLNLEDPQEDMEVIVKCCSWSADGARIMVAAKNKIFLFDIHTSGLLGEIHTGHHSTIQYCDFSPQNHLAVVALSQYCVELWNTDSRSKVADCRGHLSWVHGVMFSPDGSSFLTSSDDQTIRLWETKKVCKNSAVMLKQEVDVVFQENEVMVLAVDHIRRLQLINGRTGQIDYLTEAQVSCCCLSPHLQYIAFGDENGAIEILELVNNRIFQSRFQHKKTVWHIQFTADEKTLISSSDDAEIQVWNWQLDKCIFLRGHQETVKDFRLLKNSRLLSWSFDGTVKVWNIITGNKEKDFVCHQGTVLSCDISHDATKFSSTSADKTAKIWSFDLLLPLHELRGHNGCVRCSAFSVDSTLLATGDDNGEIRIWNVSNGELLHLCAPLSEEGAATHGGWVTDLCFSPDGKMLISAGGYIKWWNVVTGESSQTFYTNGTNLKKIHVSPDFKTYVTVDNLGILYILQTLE
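Assay system: Apoptosome proteins | Medium: pH 7.5 Hepes buffer with CHAPS, BSA, DTT | Also added: Cytochrome c and DEVD-Rh110 substrate | Times: 30 min plus 50 min, RT | Detection: Rhodamine 110 fluorescence at Ex 480/Em 540 nm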
MEKK2 WT-MEK5: modulators of MEK5 binding to wildtype MEKK2, primary screen, biochemical, multiplex bead flow cytometry, Alexa488-MEK5; Mitogen-activated protein kinase kinase kinase 2 (Homo sapiens), Q9Y2U5; Alexa488-MEK5 binding to MEKK2 WT; actives lie on both sides; binding response (% of control), % at 10 µM; actives 1.1% (n = 290,000); AID 1531, 2009; in the data active means binding response below about 67% or above about 130%
UBC13 polyUb: UBC13 polyubiquitin chain formation inhibitors, primary screen, biochemical, TR-FRET, uHTS; Ubiquitin-conjugating enzyme E2 N (Homo sapiens), P61088; inhibition, % at 20 µM; actives 0.47% (n = 330,000); in the data active means inhibition above about 45%, passing the limit was not always enough
MEKK3 PB1 HTS: modulators of MEKK3-MEK5 PB1 binding, primary screen, biochemical, wildtype MEKK3, multiplex bead flow cytometry, Alexa488-MEK5. Mitogen-activated protein kinase kinase kinase 3 (Homo sapiens), Q99759. bead-based flow cytometry, Alexa488-MEK5 binding to MEKK3; actives lie on both sides; 0 = blocked by unlabeled MEK5, 100 = vehicle. binding response (% of control), % at 10 µM. actives 1.4% (n = 290,000). AID 1529, 2009;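 active means binding response more than 3 SD above or below the average of its plate-row segment, actives on both sides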;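 further: Alexa488 bead fluorescence after subtracting the streptavidin-only scavenger bead signal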
MEKK2wt confirm: modulators of MEK5 binding to wildtype MEKK2, confirmation, biochemical, single concentration, multiplex bead flow cytometry; shares compounds with MEKK3 PB1 HTS; Alexa488-MEK5 binding to MEKK2 WT; actives lie on both sides; binding response (% of control), % at 10 µM; actives 2.4% (n = 5,900); AID 1892, 2009; in the data active means binding response below about 16% or above about 210%; inactive means in between
MEKK2mut-MEK5: mutant MEKK2 PB1-MEK5 binding signal retest – biochemical, single concentration, multiplex bead flow cytometry, confirmation; shares compounds with MEKK3 PB1 HTS; Alexa488-MEK5 binding to MEKK2 mutant; percent response, % at 10 µM; actives 2% (n = 5,900); in the data active means percent response mostly above about 71%, no sharp cut-off; inactive means mostly below about 38%;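 further: higher means compound restores mutant binding toward wildtype level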
MEKK3 confirm: MEKK3 wild-type PB1 binding to MEK5, inhibitors, confirmation, biochemical, bead multiplex flow cytometry, single concentration, wildtype | shares compounds with MEKK3 PB1 HTS | Alexa488-MEK5 binding to MEKK3; stronger effect = lower value | binding response (% of control), % at 10 µM | actives 1.8% (n = 5,900);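 active means binding response below 72% of control, or above a set upper limit, though filed actives all read lower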
Hits are given with their value; [ ] = another dose, or the depositor's remark. The list is not random: actives were taken first. Their share in the collection is about 2.9%.

Screening CN(C)CCCN(C(=O)c1ccc2c(c1)CCCC2)c1nc2cc3c(cc2s1)OCO3 returned MEKK2mut PB1 HTS inactive, Apaf-1 inh inactive, MEKK2 WT-MEK5 154.0, UBC13 polyUb inactive, MEKK3 PB1 HTS inactive, MEKK2wt confirm inactive, MEKK2mut-MEK5 inactive and MEKK3 confirm inactive.
For Cc1ccc(N2CC(C(=O)N3CCC(C(=O)Nc4nnc(C(C)(C)C)s4)CC3)CC2=O)cc1 (centres undefined) the results were MEKK2mut PB1 HTS inactive, Apaf-1 inh inactive, MEKK2 WT-MEK5 inactive, UBC13 polyUb inactive and MEKK3 PB1 HTS inactive.
`O=C(Nc1cc(Cl)cc(Cl)c1)C(c1ccccc1)N1CCCCC1` (centres undefined) gave MEKK2mut PB1 HTS inactive, Apaf-1 inh inactive, MEKK2 WT-MEK5 inactive, UBC13 polyUb inactive, MEKK3 PB1 HTS 153.0, MEKK2wt confirm inactive, MEKK2mut-MEK5 inactive and MEKK3 confirm inactive.
Screening Cc1ccc(NC(=O)C(=O)NCCOc2ccc(Cl)cc2)c(C)c1 returned MEKK2mut PB1 HTS inactive, Apaf-1 inh inactive, MEKK2 WT-MEK5 inactive, UBC13 polyUb inactive, MEKK3 PB1 HTS 128.0, MEKK2wt confirm inactive, MEKK2mut-MEK5 inactive and MEKK3 confirm inactive.
O=C(COC(=O)c1cccc(S(=O)(=O)N2CCCCC2)c1)NCc1ccccc1 was read as Apaf-1 inh inactive and UBC13 polyUb inactive.
O=C(CSc1nc2ccccc2n1CCc1ccccc1)c1ccc(O)c(O)c1 was read as MEKK2mut PB1 HTS inactive, MEKK2 WT-MEK5 inactive and MEKK3 PB1 HTS inactive.
Screening COc1ccc(CCNC(=O)c2c(O)c3ccccc3[nH]c2=O)cc1 returned MEKK2mut PB1 HTS inactive, Apaf-1 inh inactive, MEKK2 WT-MEK5 inactive, UBC13 polyUb inactive and MEKK3 PB1 HTS inactive.
COCc1cc(C)n(CC(=O)Nc2ccccc2C(=O)OC)c(=O)c1C#N was read as MEKK2mut PB1 HTS inactive, Apaf-1 inh inactive, MEKK2 WT-MEK5 2.0[inhibitor], UBC13 polyUb inactive, MEKK3 PB1 HTS 2.0[inhibitor], MEKK2wt confirm inactive, MEKK2mut-MEK5 inactive and MEKK3 confirm inactive.
For CCOc1ccc(/C=N/NC(=O)c2ccccc2O)cc1CN1CC2CC(C1)c1cccc(=O)n1C2 (centres undefined) the results were Apaf-1 inh inactive and UBC13 polyUb inactive.
`CCN(CC)CCN(C(=O)c1ccc2c(c1)CCCC2)c1nc2c(C)cccc2s1` gave MEKK2mut PB1 HTS 29.0, Apaf-1 inh inactive, MEKK2 WT-MEK5 158.0, UBC13 polyUb inactive, MEKK3 PB1 HTS inactive, MEKK2wt confirm inactive, MEKK2mut-MEK5 inactive and MEKK3 confirm inactive.
`CCCCNC(=O)C1C2C=CC(C2)C1C(=O)O` (centres undefined) gave MEKK2mut PB1 HTS inactive, Apaf-1 inh inactive, MEKK2 WT-MEK5 inactive, UBC13 polyUb inactive, MEKK3 PB1 HTS 149.0, MEKK2wt confirm inactive, MEKK2mut-MEK5 inactive and MEKK3 confirm inactive.
`Cc1ccc(C(=O)C[n+]2cccc3ccccc32)cc1` gave MEKK2mut PB1 HTS inactive, Apaf-1 inh inactive, MEKK2 WT-MEK5 inactive, UBC13 polyUb inactive, MEKK3 PB1 HTS 80[inhibitor], MEKK2wt confirm inactive, MEKK2mut-MEK5 inactive and MEKK3 confirm inactive.
`COc1ccc(CCNC(=S)Nc2ccc(C(C)C)cc2)cc1` gave MEKK2mut PB1 HTS inactive, Apaf-1 inh inactive, MEKK2 WT-MEK5 inactive, UBC13 polyUb inactive, MEKK3 PB1 HTS 134.0, MEKK2wt confirm inactive, MEKK2mut-MEK5 inactive and MEKK3 confirm inactive.
Screening Cc1ccccc1Oc1nc2c(C)cccn2c(=O)c1/C=C(\C#N)C(=O)Nc1c(C)n(C)n(-c2ccccc2)c1=O returned MEKK2mut PB1 HTS inactive, Apaf-1 inh inactive, MEKK2 WT-MEK5 inactive, UBC13 polyUb inactive, MEKK3 PB1 HTS 137, MEKK2wt confirm inactive, MEKK2mut-MEK5 inactive and MEKK3 confirm 65.
CCCC(=O)Nc1nnc(S(=O)(=O)N(CC)c2ccc(OC)cc2)s1 was read as MEKK2mut PB1 HTS inactive, Apaf-1 inh inactive, MEKK2 WT-MEK5 inactive, UBC13 polyUb inactive and MEKK3 PB1 HTS inactive.
Screening CCOC(=O)CNC(=O)Nc1nnc(-c2ccc(OCC)cc2)o1 returned MEKK2mut PB1 HTS inactive, Apaf-1 inh inactive, MEKK2 WT-MEK5 inactive, UBC13 polyUb inactive, MEKK3 PB1 HTS 48[inhibitor], MEKK2wt confirm inactive, MEKK2mut-MEK5 inactive and MEKK3 confirm inactive.
For O=C1c2ccccc2C(=O)c2c1ccc1c(=O)n(C3CCCCC3)[nH]c21 the results were MEKK2mut PB1 HTS inactive, Apaf-1 inh inactive, MEKK2 WT-MEK5 inactive, UBC13 polyUb inactive and MEKK3 PB1 HTS inactive.
O=C(NCCCn1ccnc1)/C(=C\c1cccs1)NC(=O)c1cccs1 was read as MEKK2mut PB1 HTS inactive, Apaf-1 inh inactive, MEKK2 WT-MEK5 inactive, UBC13 polyUb inactive, MEKK3 PB1 HTS 130.0, MEKK2wt confirm inactive, MEKK2mut-MEK5 inactive and MEKK3 confirm inactive.
Screening COc1cc(OC)nc(NC(=O)COC(=O)c2cccc(Cl)c2)n1 returned MEKK2mut PB1 HTS inactive, Apaf-1 inh inactive, MEKK2 WT-MEK5 inactive, UBC13 polyUb inactive and MEKK3 PB1 HTS inactive.
Screening CC(C)(C)OC(=O)N[C@H]1C=C[C@@H](OC(=O)CC(=O)OCC(F)(F)F)C1 returned Apaf-1 inh inactive.
For CC[n+]1c(/C=C2\Sc3ccccc3N2C)ccc2cccc(C)c21 the results were MEKK2mut PB1 HTS 76.0, MEKK3 PB1 HTS 47.0[inhibitor], MEKK2wt confirm inactive, MEKK2mut-MEK5 inactive and MEKK3 confirm inactive.
Screening O=[N+]([O-])c1ccc(N2CCN(c3ccccc3O)CC2)c(Cl)c1 returned MEKK2mut PB1 HTS inactive, Apaf-1 inh inactive, MEKK2 WT-MEK5 inactive, UBC13 polyUb inactive and MEKK3 PB1 HTS inactive.
`O=C(CSc1ncn[nH]1)c1cc2ccccc2o1` gave MEKK2mut PB1 HTS active, Apaf-1 inh inactive, MEKK2 WT-MEK5 active, UBC13 polyUb inactive, MEKK3 PB1 HTS 173.0, MEKK2wt confirm inactive, MEKK2mut-MEK5 inactive and MEKK3 confirm inactive.
COCC(C)NCc1cccc2ccccc12 (centres undefined) was read as MEKK2mut PB1 HTS inactive, Apaf-1 inh inactive, MEKK2 WT-MEK5 inactive, UBC13 polyUb inactive and MEKK3 PB1 HTS inactive.
